Source: PubChem BioAssay (The Scripps Research Institute Molecular Screening Center)
NPY-Y2 PAM-ag: NPY-Y2 potentiators or agonists, primary screen, cell-based. Neuropeptide Y receptor type 2 (Homo sapiens), P49146. cells expressing NPY-Y2, potentiator/agonist read-out. activation, % at 3.6 µM. actives 0.45% (n = 220,000). AID 1359, 2008; in the data active means activation above about 27%;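 further: cells stimulated with NPY near EC25 plus isoproterenol at EC100; 0% = vehicle plus submaximal agonist and 100% = vehicle plus saturating agonist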
S1P4 antagonist: S1P4 receptor antagonists, primary screen, cell-based. inhibition, % at 4.98 µM. AID 1510, 2009. S1P4-expressing cells, antagonist mode, reporter read-out. actives 0.26% (n = 220,000). Sphingosine 1-phosphate receptor 4 (Homo sapiens), O95977; in the data active means inhibition above about 29%;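 further: 0% = wells stimulated with agonist and 100% = vehicle wells without agonist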
S1P4 ag: S1P4 receptor agonists, primary screen, cell-based; Sphingosine 1-phosphate receptor 4 (Homo sapiens), O95977; AID 1509, 2009; S1P4-expressing cell line, agonist reporter assay; actives 0.35% (n = 220,000); activation, % at 4.98 µM; in the data active means activation above about 11%;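 further: 0% = DMSO vehicle and 100% = reference agonist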
NPY Y2 blocker: NPY-Y2 receptor antagonists, primary screen, cell-based | Neuropeptide Y receptor type 2 (Homo sapiens), P49146 | NPY-Y2 expressing cells, antagonist mode | inhibition, % at 2.7 µM | actives 0.99% (n = 140,000); in the data active means inhibition above about 17%;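 further: 0% = vehicle with agonist challenge and 100% = reference antagonist with challenge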
NPY1 pot ag: NPY-Y1 receptor potentiators or agonists, primary screen, cell-based. actives 0.37% (n = 220,000). activation, % at 3.6 µM. Neuropeptide Y receptor type 1 (Homo sapiens), P25929. NPY-Y1 expressing cells, potentiator/agonist activation; in the data active means activation above about 33%, passing the limit was not always enough;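 further: cells stimulated with NPY at EC10 then isoproterenol at EC100; 0% = low agonist plus stimulus and 100% = saturating agonist plus stimulus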
NPY Y1 blocker: NPY-Y1 receptor antagonists, primary screen, cell-based; HEK293-CNG Y1 cells, membrane potential fluorescence; NPY at EC95, then isoproterenol; actives 1% (n = 200,000); inhibition, % at 3.6 µM;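 active means inhibition above the campaign mean inhibition of all tested compounds plus 3 SD, cut at about 20% in these data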;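 further: 0% = DMSO wells given NPY plus isoproterenol and 100% = isoproterenol alone without NPY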
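Material: HEK293 Y1/CNG channel cell line | Also added: NPY (25 nM), isoproterenol (1 µM), Ro 20-1724 (25 µM) | Compound: One concentration, 3.6 µM, in 0.4% DMSO | Schedule: 3 h dye uptake, 1 h room-temperature compound, 45 min post-isoproterenol | Signal: Membrane-potential fluorescent dye readout | Read-out: % inhibition of NPY effect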
S1P4 agonist cf: S1P4 receptor agonists, retest, confirmation, cell-based, high throughput; shares compounds with S1P4 ag; S1P4 agonist cell-based reporter assay; activation, % at 4.98 µM; actives 7% (n = 740); AID 1523, 2009; in the data active means activation above about 12%;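 further: 0% = vehicle and 100% = full reference agonist response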
S1P1 ag: S1P1 receptor agonists, human, counter-screen for S1P4 agonist project, cell-based; shares compounds with S1P4 ag; S1P1 agonist cell-based assay, activation; activation, % at 4.98 µM; actives 4% (n = 740); AID 1563, 2009; in the data active means activation above about 21%;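 further: 0% = vehicle wells and 100% = reference agonist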
Target sequence (P21453 whole entry, looked up): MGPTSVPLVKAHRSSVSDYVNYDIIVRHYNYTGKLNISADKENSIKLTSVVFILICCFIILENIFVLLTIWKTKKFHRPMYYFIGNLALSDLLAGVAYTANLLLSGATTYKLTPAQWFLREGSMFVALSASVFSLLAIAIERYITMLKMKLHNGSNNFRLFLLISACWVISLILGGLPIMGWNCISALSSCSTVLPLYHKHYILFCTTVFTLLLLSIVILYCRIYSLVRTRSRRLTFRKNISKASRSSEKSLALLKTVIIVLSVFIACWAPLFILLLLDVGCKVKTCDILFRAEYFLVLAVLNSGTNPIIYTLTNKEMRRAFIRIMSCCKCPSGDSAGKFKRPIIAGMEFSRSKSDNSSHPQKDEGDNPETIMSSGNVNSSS
Starred values were filed as active, the others as inactive. This is a sample that favours compounds with a hit; in the whole collection about 2.4% have one here.

Results for CCCCNC(=O)Cc1ccc(Br)cc1 ?
NPY-Y2 PAM-ag: -1.5; S1P4 antagonist: -14.8; S1P4 ag: 13.2*; NPY1 pot ag: 13.4; NPY Y1 blocker: 4.2; S1P4 agonist cf: -1.9; S1P1 ag: -2.6

How did CCOC(=O)c1nn(-c2cccc(C)c2)c2nc(-c3ccccc3)c(C#N)c(=O)n12 do in these assays?
NPY-Y2 PAM-ag: -7.8; S1P4 antagonist: -6.4; S1P4 ag: -3.1; NPY Y2 blocker: 1.3; NPY1 pot ag: -8.7; NPY Y1 blocker: -1.6

How did CC[C@H](C)[C@H](NC(N)=O)C(=O)Nc1ccc(C)cc1 do in these assays?
NPY-Y2 PAM-ag: -12.2; S1P4 antagonist: -13.3; S1P4 ag: -0.4; NPY Y2 blocker: 0.7; NPY1 pot ag: -8.7; NPY Y1 blocker: 3.4

How did O=C(/C=C/c1ccco1)Nc1ccc(C(=O)N2CCOCC2)cc1 do in these assays?
NPY-Y2 PAM-ag: -7.4; S1P4 antagonist: -8.0; S1P4 ag: -0.2; NPY Y2 blocker: -1.6; NPY1 pot ag: -0.2; NPY Y1 blocker: -1.0

What do the screens show for `CC(C)CC(=O)NS(=O)(=O)c1ccc(NS(C)(=O)=O)cc1`?
NPY-Y2 PAM-ag: -2.8; S1P4 antagonist: 2.3; S1P4 ag: 16.6*; NPY1 pot ag: 17.2; NPY Y1 blocker: -3.4; S1P4 agonist cf: -1.8; S1P1 ag: 0.9

What do the screens show for `Cc1cc(C)nc(SCC(=O)NN)n1`?
NPY-Y2 PAM-ag: -7.9; S1P4 antagonist: -7.7; S1P4 ag: 0.6; NPY1 pot ag: -0.9; NPY Y1 blocker: 1.7

Results for COc1ccccc1N=c1oc2cc(O)ccc2cc1C(N)=O ?
NPY-Y2 PAM-ag: 20.4; S1P4 antagonist: -56.9; S1P4 ag: 26.7*; NPY Y2 blocker: 4.2; NPY1 pot ag: 22.5; NPY Y1 blocker: -5.9; S1P4 agonist cf: 3.5; S1P1 ag: 9.7

What do the screens show for `COc1ccc(Nc2nc(N3CCCC3)nc(N3CCCC3)n2)c(OC)c1`?
NPY-Y2 PAM-ag: 1.1; S1P4 antagonist: -13.7; S1P4 ag: 1.4; NPY Y2 blocker: -4.5; NPY1 pot ag: 8.3; NPY Y1 blocker: -8.5

What do the screens show for `O=C(CN1C(=O)NC2(CCSC2)C1=O)N1CCN(c2ccc(F)cc2)CC1` (configuration not stated)?
NPY-Y2 PAM-ag: 8.9; S1P4 antagonist: -10.4; S1P4 ag: 17.7*; NPY Y2 blocker: 0.1; NPY1 pot ag: 6.0; NPY Y1 blocker: -8.5; S1P4 agonist cf: -1.0; S1P1 ag: -4.0

Results for CCOC(=O)c1c(NC(=O)CN2CCCc3ccccc32)sc(C(C)=O)c1C ?
NPY-Y2 PAM-ag: 14.9; S1P4 antagonist: -3.5; S1P4 ag: 16.4*; NPY Y2 blocker: 1.3; NPY1 pot ag: -8.3; NPY Y1 blocker: 1.8; S1P4 agonist cf: -1.8; S1P1 ag: 4.4

What do the screens show for `CCCN(Cc1nnc(-c2ccccc2Cl)o1)C(=O)c1cc([N+](=O)[O-])cc([N+](=O)[O-])c1`?
NPY-Y2 PAM-ag: 1.8; S1P4 antagonist: -9.7; S1P4 ag: 18.8*; NPY1 pot ag: 29.2; NPY Y1 blocker: 0.9; S1P4 agonist cf: -1.6; S1P1 ag: -5.8

Results for O=c1[nH][nH]c2nc(C(F)(F)F)cc(C(F)(F)F)c12 ?
NPY-Y2 PAM-ag: -3.5; S1P4 antagonist: -10.7; S1P4 ag: 67.5*; NPY Y2 blocker: 4.6; NPY1 pot ag: -15.9; NPY Y1 blocker: 8.1; S1P4 agonist cf: -0.5; S1P1 ag: -2.8

Results for O=C(Nc1ccc(Oc2ccccc2)cc1)C1CC1 ?
NPY-Y2 PAM-ag: 7.4; S1P4 antagonist: 16.3; S1P4 ag: -1.1; NPY1 pot ag: 4.5; NPY Y1 blocker: -5.6
